The values below come from ChEMBL document CHEMBL1128333, “Derivatives of cis-2-amino-8-hydroxy-1-methyltetralin: mixed 5-HT1A-receptor agonists and dopamine D2-receptor antagonists” (J Med Chem, 1995).

The subject of assay [1] is Rattus norvegicus. As to the kind of experiment: Cage leaving response was studied in rats after subcutaneous administration of 1 uM/Kg of compound; 0/7. Type of assay: functional.
For assay [2], the system named is Rattus norvegicus. The assay can be described thus: Change in body temperature was studied in rats upon subcutaneous administration of 1 uM/Kg of compound. The format is functional. The procedure, abridged: (§1)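 Rectal temperature was taken with an electrical thermometer, probe inserted 3.5 cm, before and 30 min after sc injection in 0.9% NaCl. Values are the change from the preinjection reading, analysed by Tukey HSD versus saline-treated rats. Male Sprague–Dawley rats, 260–310 g.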

The species named for assay [3] is Rattus norvegicus. The assay can be described thus: 5-HIAA (5-Hydroxyindoleacetic acid) content of rat hippocampus reflecting 5-HT metabolism and turnover. The format is functional. Also on record: concentration or dose not given beside the values. The procedure, abridged:
(§2)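 Male Sprague–Dawley rats (260–310 g) received compound sc in 0.9% NaCl; saline controls. Rats were decapitated 35–45 min post-injection, and hippocampus and striatum were dissected and frozen. Tissue was homogenized in 0.1 M perchloric acid with α-methyl-5-hydroxytryptophan as internal standard, centrifuged and filtered, then analysed by HPLC-EC at 0.85 V (mobile phase pH 2.69, 35 °C). Values are percent of control, mean ± SEM.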

For assay [4], the species on record is Rattus norvegicus. The assay can be described thus: 5-HT content of rat hippocampus reflecting 5-HT metabolism and turnover. The format is functional. Also on record: concentration or dose not given beside the values. The procedure, abridged:
as §2

For assay [5], the species on record is Rattus norvegicus. The assay can be described thus: DA (dopamine) content of rat striatum reflecting DA metabolism and turnover. Type of assay: functional. The procedure, abridged: as §2
The species entered for assay [6] is Rattus norvegicus. The assay can be described thus: DOPAC (3,4-dihydroxyphenylacetic acid) content of rat striatum reflecting DA metabolism and turnover. Type of assay: functional. Also on record: concentration or dose not given beside the values. The procedure, abridged:
as §2

For assay [7], the species on record is Rattus norvegicus. The assay can be described thus: HVA (Homovanillic acid)content of rat striatum reflecting DA metabolism and turnover. The format is functional. Also on record: concentration or dose not given beside the values.
Assay [8] has as its system Rattus norvegicus. The assay can be described thus: Flat body posture behavior was studied in rats after subcutaneous administration of 1 uM/Kg of compound; 7/7. Type of assay: functional. The gist of the method: (§3)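 Test compounds were given at 32 μmol/kg and the reference 5-HT1A agonist at 1 μmol/kg. Flat body posture, forepaw treading and hind limb abduction were each scored as absent or present. Values are animals showing the behavior out of animals tested, analysed by Fisher's exact test. Male Sprague–Dawley rats, 260–310 g.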

Assay [9] concerns Rattus norvegicus. As to the kind of experiment: Forepaw treading (FPT) behavior was studied in rats after subcutaneous administration of 1 uM/Kg of compound; 7/7. The format is functional. The procedure, abridged: as §3
Assay [10] deals with T1, 5-hydroxytryptamine receptor 1A (Rattus norvegicus, UniProt P19327).
T1 sequence (P19327 whole entry): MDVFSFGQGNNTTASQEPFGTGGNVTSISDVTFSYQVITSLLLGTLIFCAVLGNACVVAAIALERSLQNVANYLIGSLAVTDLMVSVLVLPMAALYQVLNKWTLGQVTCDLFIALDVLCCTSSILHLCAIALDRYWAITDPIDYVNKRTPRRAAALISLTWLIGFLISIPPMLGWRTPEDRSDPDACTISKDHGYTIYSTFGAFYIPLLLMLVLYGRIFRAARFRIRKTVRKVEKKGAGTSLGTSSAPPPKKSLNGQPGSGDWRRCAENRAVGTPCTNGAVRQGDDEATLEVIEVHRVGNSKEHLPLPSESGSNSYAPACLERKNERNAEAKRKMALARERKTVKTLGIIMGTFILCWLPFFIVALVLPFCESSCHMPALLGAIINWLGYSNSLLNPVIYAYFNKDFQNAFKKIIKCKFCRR
As to the kind of experiment: Binding affinity for 5-hydroxytryptamine 1A receptor in rat brain tissue using [3H]8-OH-DPAT as radioligand. The format is tissue-based. The gist of the method:
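Membranes from male Sprague–Dawley rat cortex plus hippocampus, homogenized in 50 mM Tris-HCl with 4.0 mM CaCl2 and 5.7 mM ascorbic acid, pH 7.5, and preincubated 10 min at 37 °C with 10 μM pargyline. Assay used 5 mg/mL tissue and 2 nM [3H]-8-OH-DPAT, 10 min at 37 °C. Nonspecific binding was defined with 10 μM 5-HT. Bound ligand was separated on GF/B filters and counted; data were fitted by nonlinear regression.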

Another assay deals with D(2) dopamine receptor (Homo sapiens, UniProt P14416). As to the kind of experiment: In vitro binding affinity towards human Dopamine receptor D2A was determined in mouse fibroblast LtK cells using [3H]raclopride. The format is cell-based. The gist of the method:
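Membranes from Ltk− mouse fibroblasts stably expressing human D2A receptors, at 80–100 pM receptor. Buffer was 50 mM Tris-HCl, 120 mM NaCl, 5 mM KCl, 1.5 mM CaCl2, 4 mM MgCl2, 1 mM EDTA, pH 7.4. Incubation with [3H]raclopride was 60 min at 22 °C, in duplicate, with 1 μM (+)-butaclamol for nonspecific binding. Bound ligand was separated on GF/B filters; data were fitted by nonlinear regression.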

In assay [11] the test system is Rattus norvegicus. The assay can be described thus: Cage leaving response was studied in rats after subcutaneous administration of 32 uM/Kg of compound; 1/4. Type of assay: functional.
Assay [12] has as its system Rattus norvegicus. The assay can be described thus: Change in body temperature in rats after subcutaneous administration. The format is functional. The procedure, abridged:
as §1

The subject of assay [13] is Rattus norvegicus. As to the kind of experiment: Flat body posture behavior was studied in rats after subcutaneous administration of 32 uM/Kg of compound; 0/4. Type of assay: functional. The gist of the method:
as §3

Assay [14] has as its system Rattus norvegicus. As to the kind of experiment: Forepaw treading (FPT) behavior was studied in rats after subcutaneous administration of 32 uM/Kg of compound; 0/4. Type of assay: functional. The procedure, abridged:
as §3

The species entered for assay [15] is Rattus norvegicus. As to the kind of experiment: Ratio of serotonin turnover (5HIAA to 5-HT) in rat brain hippocampus compared to control. Type of assay: functional. The procedure, abridged:
as §2

The species named for assay [16] is Rattus norvegicus. As to the kind of experiment: Ratio of turnover (DOPAC to DA) in rat brain striatum compared to control. The format is functional. The procedure, abridged: as §2
Assay [17] relates to Rattus norvegicus. The assay can be described thus: Cage leaving response was studied in rats after subcutaneous administration of 32 uM/Kg of compound; 0/4. The format is functional.
Assay [18] relates to Rattus norvegicus. The assay can be described thus: Flat body posture behavior was studied in rats after subcutaneous administration of 32 uM/Kg of compound; 4/4. Type of assay: functional. The gist of the method:
as §3

The subject of assay [19] is Rattus norvegicus. The assay can be described thus: Forepaw treading (FPT) behavior was studied in rats after subcutaneous administration of 32 uM/Kg of compound; 4/4. The format is functional. The gist of the method: as §3
The subject of assay [20] is Rattus norvegicus. The assay can be described thus: Cage leaving response was studied in rats after subcutaneous administration of 32 uM/Kg of compound; 1/5. Type of assay: functional.
Assay [21] relates to Rattus norvegicus. As to the kind of experiment: Flat body posture behavior was studied in rats after subcutaneous administration of 32 uM/Kg of compound; 3/5. The format is functional. The procedure, abridged: as §3
Assay [22] relates to Rattus norvegicus. As to the kind of experiment: Forepaw treading (FPT) behavior was studied in rats after subcutaneous administration of 32 uM/Kg of compound; 0/5. Type of assay: functional.
The test system of assay [23] is Rattus norvegicus. The assay can be described thus: Cage leaving response was studied in rats after subcutaneous administration of 32 uM/Kg of compound; 2/5. Type of assay: functional.
The test system of assay [24] is Rattus norvegicus. The assay can be described thus: Flat body posture behavior was studied in rats after subcutaneous administration of 32 uM/Kg of compound; 0/5. Type of assay: functional.

D(2) dopamine receptor, sequence (P14416 whole entry): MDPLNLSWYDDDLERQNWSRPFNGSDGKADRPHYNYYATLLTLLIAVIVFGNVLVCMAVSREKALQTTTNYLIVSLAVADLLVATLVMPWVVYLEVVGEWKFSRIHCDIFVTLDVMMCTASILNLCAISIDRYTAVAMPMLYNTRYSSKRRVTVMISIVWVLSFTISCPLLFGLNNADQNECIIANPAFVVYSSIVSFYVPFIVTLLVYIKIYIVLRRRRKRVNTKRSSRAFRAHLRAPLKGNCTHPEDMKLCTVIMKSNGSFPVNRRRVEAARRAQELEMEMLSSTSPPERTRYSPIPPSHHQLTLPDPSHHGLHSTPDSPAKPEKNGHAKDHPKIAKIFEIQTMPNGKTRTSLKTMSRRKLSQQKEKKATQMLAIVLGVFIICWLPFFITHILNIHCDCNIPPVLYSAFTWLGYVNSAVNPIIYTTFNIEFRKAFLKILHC

`CCCN(CCC)[C@@H]1CCc2cccc(O)c2C1` displayed a Cage leaving in the assay on Rattus norvegicus [1] of 0. The “Change of body temperature” value in the assay with Rattus norvegicus [2] is -2.6 °C. The Control was determined as 80% in the assay listed under Rattus norvegicus [3]; 130% in the assay listed under Rattus norvegicus [4]; 108% in the assay filed under Rattus norvegicus [5]; 109% in the assay filed under Rattus norvegicus [6]; 105% in the assay listed under Rattus norvegicus [7]. Further, the FBP in the assay on Rattus norvegicus [8] came to 7. The same molecule gave an FPT with Rattus norvegicus [9] of 7.
In general, Ki refers to the equilibrium dissociation constant of an inhibitor or competing ligand from its target. Regarding `CCCN(CCC)[C@H]1CCc2cccc(OC)c2[C@H]1C`, the Ki is 285 nM in [10] and 1050 nM at D(2) dopamine receptor. In the assay on Rattus norvegicus [11], this molecule came in with a Cage leaving of 1. Further, the “Change of body temperature” value in the assay on Rattus norvegicus [12] was -1.2 °C. The Control amounted to 79% in the assay filed under Rattus norvegicus [3]; 81% in the assay listed under Rattus norvegicus [4]; 118% in the assay listed under Rattus norvegicus [5]; 80% in the assay filed under Rattus norvegicus [6]; 53% in the assay listed under Rattus norvegicus [7]. This molecule also yielded an FBP in the assay on Rattus norvegicus [13] of 0. This molecule also registered an FPT with Rattus norvegicus [14] of 0. In addition, the figures for the Ratio in the assay filed under Rattus norvegicus [15] and in the assay filed under Rattus norvegicus [16] were 96 and 69, respectively.
As to `CCCN(CCC)[C@@H]1CCc2cccc(OC)c2[C@@H]1C`, the Ki was 6 nM in assay [10] and 33.9 nM at D(2) dopamine receptor. The same molecule had a Cage leaving in the assay with Rattus norvegicus [17] of 0. For the same molecule, in the assay on Rattus norvegicus [12], the “Change of body temperature” value was -2.5 °C. The Control in the assay filed under Rattus norvegicus [3] was determined as 76%; in the assay listed under Rattus norvegicus [4] it was 108%; in the assay filed under Rattus norvegicus [5], 89%; in the assay filed under Rattus norvegicus [6], 134%; in the assay listed under Rattus norvegicus [7] it was 121%. In the assay on Rattus norvegicus [18], this molecule showed an FBP of 4. Further, in the assay with Rattus norvegicus [19], the FPT worked out at 4. The Ratio in the assay listed under Rattus norvegicus [15] is 70; in the assay filed under Rattus norvegicus [16], 151.
For `CCCN(CCC)[C@@H]1CCc2ccccc2[C@@H]1C`, the inhibition constant (Ki) in assay [10] worked out at 49 nM; at D(2) dopamine receptor, 87 nM. In addition, the Cage leaving in the assay on Rattus norvegicus [20] stood at 1. The “Change of body temperature” value in the assay on Rattus norvegicus [12] is -0.7 °C. For the same molecule, the Control in the assay listed under Rattus norvegicus [3] is recorded as 92%; in the assay listed under Rattus norvegicus [4], 94%; in the assay listed under Rattus norvegicus [5], 95%; in the assay filed under Rattus norvegicus [6] it was 152%; in the assay filed under Rattus norvegicus [7], 168%. In the assay with Rattus norvegicus [21], this molecule displayed an FBP of 3. In the assay on Rattus norvegicus [22], this molecule came in with an FPT of 0. For the same molecule, the results for the Ratio in the assay filed under Rattus norvegicus [15] and in the assay listed under Rattus norvegicus [16] were 98 and 164, respectively.
The molecule `CCCN(CCC)[C@H]1CCc2cccc(C(=O)OC)c2[C@H]1C` yielded a Ki in assay [10] of 417 nM. Further, the Cage leaving in the assay on Rattus norvegicus [23] is on record as 2. The “Change of body temperature” value in the assay with Rattus norvegicus [12] is -0.1 °C. Besides, the Control is given as 112% in the assay filed under Rattus norvegicus [3]; 86% in the assay filed under Rattus norvegicus [4]; 96% in the assay listed under Rattus norvegicus [5]; 97% in the assay listed under Rattus norvegicus [6]; 104% in the assay listed under Rattus norvegicus [7]. For the same molecule, the FBP with Rattus norvegicus [24] amounted to 0. In the assay on Rattus norvegicus [22], the FPT was determined as 0. For the same molecule, the Ratio in the assay listed under Rattus norvegicus [15] is on record as 131; in the assay filed under Rattus norvegicus [16] it was 103.
